What was measured:
[1] = target: T1, Transient receptor potential cation channel subfamily V member 1 (Rattus norvegicus, UniProt O35433); assay: Agonist activity at TRPV1 in Sprague-Dawley rat DRG neuron assessed as intracellular 45Ca2+ influx by scintillation counting; type: functional, cell-based
[2] = target: T1, Transient receptor potential cation channel subfamily V member 1; assay: Antagonist activity at TRPV1 in Sprague-Dawley rat DRG neuron assessed as reduction of capsaicin-stimulated intracellular 45Ca2+ influx by scintillation counting; type: functional, cell-based
Summary of the method: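 Neonatal rat spinal DRG neurons, dissociated with collagenase then trypsin (30 min each, 37 °C), cultured 3 days in horse-serum DME/F12 with C6-glioma-conditioned medium. Neurons were given ⁴⁵Ca²⁺ plus capsaicin with compound for 10 min at room temperature in HEPES (10 mM, pH 7.4) Ca/Mg-free HBSS, then washed and dried.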

[3] = target: Transient receptor potential cation channel subfamily V member 1 (Rattus norvegicus) (UniProt O35433); assay: Ratio of compound IC50 to ATC-120 IC50 for TRPV1 in Sprague-Dawley rat DRG neuron
[4] = target: Transient receptor potential cation channel subfamily V member 1 (Rattus norvegicus) (UniProt O35433); assay: Ratio of compound IC50 to SC-0030 IC50 for TRPV1 in Sprague-Dawley rat DRG neuron

T1 sequence (O35433 whole entry): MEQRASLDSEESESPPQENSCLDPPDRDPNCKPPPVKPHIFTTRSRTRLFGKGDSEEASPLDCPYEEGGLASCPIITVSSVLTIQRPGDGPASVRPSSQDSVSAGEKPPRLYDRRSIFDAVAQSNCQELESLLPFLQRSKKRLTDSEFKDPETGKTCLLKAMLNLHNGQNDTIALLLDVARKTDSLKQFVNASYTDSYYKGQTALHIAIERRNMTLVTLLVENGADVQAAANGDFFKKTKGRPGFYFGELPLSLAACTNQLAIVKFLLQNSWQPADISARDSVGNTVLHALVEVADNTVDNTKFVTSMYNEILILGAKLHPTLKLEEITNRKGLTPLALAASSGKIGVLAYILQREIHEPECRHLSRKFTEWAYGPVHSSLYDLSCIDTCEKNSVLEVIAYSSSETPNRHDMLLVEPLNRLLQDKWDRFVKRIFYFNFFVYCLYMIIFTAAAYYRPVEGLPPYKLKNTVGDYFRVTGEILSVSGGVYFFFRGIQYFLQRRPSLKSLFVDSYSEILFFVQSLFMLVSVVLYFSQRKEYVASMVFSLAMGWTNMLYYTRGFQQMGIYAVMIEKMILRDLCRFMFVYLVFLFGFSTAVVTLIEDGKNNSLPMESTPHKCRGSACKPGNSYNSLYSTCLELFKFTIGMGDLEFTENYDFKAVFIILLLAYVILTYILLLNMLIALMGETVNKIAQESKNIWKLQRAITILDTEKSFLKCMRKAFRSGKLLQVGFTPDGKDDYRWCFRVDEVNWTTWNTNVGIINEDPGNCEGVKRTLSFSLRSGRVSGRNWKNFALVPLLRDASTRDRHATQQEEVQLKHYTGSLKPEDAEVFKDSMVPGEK
Transient receptor potential cation channel subfamily V member 1 (Rattus norvegicus), sequence (O35433 whole entry): as above

SMILES	EC50 [1] [nM]	IC50 [2] [nM]	Ratio IC50 [3]	Ratio IC50 [4]
CC[Si](C)(C)c1ccc(CNC(=S)N[C@H](C)c2ccc(NS(C)(=O)=O)cc2)cc1	> 100000	670	–	–
CC[Si](CC)(CC)c1ccc(CNC(=S)NCc2ccc(NS(C)(=O)=O)cc2)cc1	> 100000	3100	–	–
CC[Si](C)(C)c1ccc(CNC(=S)NCc2ccc(NS(C)(=O)=O)cc2)cc1	> 100000	1200	–	–
C[Si](C)(C)c1ccc(CNC(=S)NCc2ccc(NS(C)(=O)=O)c(F)c2)cc1	> 100000	160	4	4
CC[Si](CC)(CC)c1ccc(CNC(=S)N[C@H](C)c2ccc(NS(C)(=O)=O)cc2)cc1	> 100000	1500	–	–
C[C@@H](NC(=S)NCc1ccc([Si](C)(C)C)cc1)c1ccc(NS(C)(=O)=O)cc1	> 100000	210	4	4

More lines, now with the values ahead:

EC50 [1] [nM]	IC50 [2] [nM]	Ratio IC50 [3]	Ratio IC50 [4]	SMILES
> 100000	150	–	–	C[Si](C)(C)c1ccc(CNC(=S)NCc2ccc(NS(C)(=O)=O)cc2)cc1
> 100000	40	–	–	CC(C)(C)c1ccc(CNC(=S)NCc2ccc(NS(C)(=O)=O)c(F)c2)cc1
> 100000	50	–	–	C[C@@H](NC(=S)NCc1ccc(C(C)(C)C)cc1)c1ccc(NS(C)(=O)=O)cc1
